Data: ChEMBL document CHEMBL3244174, “Synthesis and biological activity of some new furan quaternary salts” (J Med Chem, 1977)

Legend:
Histoplasma capsulatum = assay: Antifungal activity against Histoplasma capsulatum RNSH Hi-70 1/2 assessed as growth inhibition by agar dilution method; format: functional
Cryptococcus neoformans = assay: Antifungal activity against Cryptococcus neoformans 103 assessed as growth inhibition by agar dilution method; format: functional
[1] = system: Agrobacterium tumefaciens; assay: Antibacterial activity against Agrobacterium tumefaciens NRRL B-36 assessed as growth inhibition after 24 hrs by dilution tube method; format: functional; settings: NRRL B-36, 24 h
Outline: (§1)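 Broth tube dilution in Tryptone Soya Broth, duplicate tubes at each concentration. MIC (μg/ml) was the highest dilution preventing visible growth. Nitrofurantoin run under the same conditions.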

Nannizzia gypsea = assay: Antifungal activity against Microsporum gypseum 153 CSTM assessed as growth inhibition by agar dilution method; format: functional
Enterococcus faecalis = assay: Antibacterial activity against Streptococcus faecalis ATCC 10541 assessed as growth inhibition after 24 hrs by dilution tube method; format: functional; settings: ATCC 10541, 24 h; outline: as §1
Klebsiella pneumoniae = assay: Antibacterial activity against Klebsiella pneumoniae ATCC 10031 assessed as growth inhibition after 24 hrs by dilution tube method; format: functional; settings: ATCC 10031, 24 h; outline: as §1
[2] = system: Trichophyton mentagrophytes; assay: Antifungal activity against Trichophyton mentagrophytes A-280 USPHS assessed as growth inhibition by agar dilution method; format: functional
Salmonella typhi = assay: Antibacterial activity against Salmonella typhi 115 assessed as growth inhibition after 24 hrs by dilution tube method; format: functional, Salmonella enterica subsp. enterica serovar Typhi; settings: Salmonella enterica, 115, 24 h
Outline: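 Dilution tube method in Tryptone Soya Broth; MIC (μg/ml) taken as highest dilution preventing visible growth; duplicates at every concentration; nitrofurantoin reference run under same conditions.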

[3] = system: Mycobacterium tuberculosis; assay: Antibacterial activity against Mycobacterium tuberculosis H37Rv assessed as growth inhibition by serial dilution method; format: functional
Outline: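 M. tuberculosis H37Rv maintained on Lowenstein–Jensen medium; tested in Youman's medium by serial dilution.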

Microsporum canis = assay: Antifungal activity against Microsporum canis VM-200 USPHS assessed as growth inhibition by agar dilution method; format: functional
Pseudomonas aeruginosa = assay: Antibacterial activity against Pseudomonas aeruginosa ATCC 10145 assessed as growth inhibition after 24 hrs by dilution tube method; format: functional; settings: ATCC 10145, 24 h; outline: as §1
Escherichia coli = assay: Antibacterial activity against Escherichia coli 114 assessed as growth inhibition after 24 hrs by dilution tube method; format: functional; settings: Escherichia coli, 114, 24 h; outline: as §1
Candida albicans = assay: Antifungal activity against Candida albicans SKF 2270 assessed as growth inhibition by agar dilution method; format: functional
Trichophyton rubrum = assay: Antifungal activity against Trichophyton rubrum 252 CSTM assessed as growth inhibition by agar dilution method; format: functional
Staphylococcus aureus = assay: Antibacterial activity against Staphylococcus aureus ATCC 6538 assessed as growth inhibition after 24 hrs by dilution tube method; format: functional; settings: ATCC 6538, 24 h; outline: as §1

| Compound | MIC (Histoplasma capsulatum) | MIC (Cryptococcus neoformans) | MIC [1] | MIC (Nannizzia gypsea) | MIC (Enterococcus faecalis) | MIC (Klebsiella pneumoniae) | MIC [2] | MIC (Salmonella typhi) | MIC [3] | MIC (Microsporum canis) | MIC (Pseudomonas aeruginosa) | MIC (Escherichia coli) | MIC (Candida albicans) | MIC (Trichophyton rubrum) | MIC (Staphylococcus aureus) |
| --- | --- | --- | --- | --- | --- | --- | --- | --- | --- | --- | --- | --- | --- | --- | --- |
| C[N+](C)(CCOc1ccc(Cl)cc1Cl)Cc1ccc(Br)o1.[Br-] | > 200 µg/mL | > 200 µg/mL | > 200 µg/mL | > 200 µg/mL | > 200 µg/mL | 100 µg/mL | > 200 µg/mL | > 200 µg/mL | > 200 µg/mL | > 200 µg/mL | 50 µg/mL | > 200 µg/mL | > 200 µg/mL | > 200 µg/mL | 100 µg/mL |
| C[N+](C)(CCCCCOc1c(Br)cc(Br)cc1Br)Cc1ccc([N+](=O)[O-])o1.[Br-] | > 200 µg/mL | 25 µg/mL | 25 µg/mL | > 200 µg/mL | 25 µg/mL | 5 µg/mL | > 200 µg/mL | > 200 µg/mL | 7.5 µg/mL | > 200 µg/mL | 7.5 µg/mL | > 200 µg/mL | > 200 µg/mL | > 200 µg/mL | 25 µg/mL |
| Cc1cc(OCC[N+](C)(C)Cc2ccc(Br)o2)c(C(C)C)cc1Cl.[Br-] | 50 µg/mL | 50 µg/mL | 25 µg/mL | > 200 µg/mL | 25 µg/mL | 25 µg/mL | 100 µg/mL | 100 µg/mL | 10 µg/mL | 100 µg/mL | 5 µg/mL | > 200 µg/mL | > 200 µg/mL | > 200 µg/mL | 9 µg/mL |
| Cc1cc(OCC[N+](C)(C)Cc2ccc([N+](=O)[O-])o2)c(C(C)C)cc1Cl.Cc1ccc(S(=O)(=O)[O-])cc1 | > 200 µg/mL | 100 µg/mL | 100 µg/mL | > 200 µg/mL | 200 µg/mL | 25 µg/mL | > 200 µg/mL | > 200 µg/mL | 50 µg/mL | > 200 µg/mL | 25 µg/mL | > 200 µg/mL | > 200 µg/mL | > 200 µg/mL | 100 µg/mL |
| Cc1ccc(C[N+](C)(C)CCCCOc2cc(C)c(Cl)cc2C(C)C)o1.[Br-] | 100 µg/mL | 25 µg/mL | 50 µg/mL | > 200 µg/mL | 25 µg/mL | 5 µg/mL | 50 µg/mL | 100 µg/mL | 10 µg/mL | 25 µg/mL | 5 µg/mL | > 200 µg/mL | 50 µg/mL | > 200 µg/mL | 25 µg/mL |
| C[N+](C)(CCCCCCCCCCCCOc1c(Br)cc(Br)cc1Br)Cc1ccc(Br)o1.[Br-] | > 200 µg/mL | 200 µg/mL | > 200 µg/mL | > 200 µg/mL | 200 µg/mL | 200 µg/mL | > 200 µg/mL | > 200 µg/mL | 100 µg/mL | 200 µg/mL | 50 µg/mL | > 200 µg/mL | > 200 µg/mL | > 200 µg/mL | 200 µg/mL |
| Cc1cc(OCCCCCCCCCCCC[N+](C)(C)Cc2ccc([N+](=O)[O-])o2)c(C(C)C)cc1Cl.Cc1ccc(S(=O)(=O)[O-])cc1 | > 200 µg/mL | 100 µg/mL | > 200 µg/mL | > 200 µg/mL | 200 µg/mL | 200 µg/mL | > 200 µg/mL | > 200 µg/mL | 100 µg/mL | > 200 µg/mL | 50 µg/mL | > 200 µg/mL | > 200 µg/mL | > 200 µg/mL | 200 µg/mL |
| C[N+](C)(CCCCCCCCOc1c(Br)cc(Br)cc1Br)Cc1ccc([N+](=O)[O-])o1.[Br-] | > 200 µg/mL | 4 µg/mL | 10 µg/mL | > 200 µg/mL | 4 µg/mL | 2 µg/mL | > 200 µg/mL | > 200 µg/mL | 7.5 µg/mL | > 200 µg/mL | 2 µg/mL | > 200 µg/mL | > 200 µg/mL | > 200 µg/mL | 4 µg/mL |
| Cc1cc(OCCCCCCC[N+](C)(C)Cc2ccc([N+](=O)[O-])o2)c(C(C)C)cc1Cl.[Br-] | > 200 µg/mL | 4 µg/mL | 7.5 µg/mL | > 200 µg/mL | 3 µg/mL | 3 µg/mL | > 200 µg/mL | > 200 µg/mL | 5 µg/mL | > 200 µg/mL | 2 µg/mL | > 200 µg/mL | > 200 µg/mL | > 200 µg/mL | 4 µg/mL |
| C[N+](C)(CCOc1ccc(Cl)cc1Cl)Cc1ccc([N+](=O)[O-])o1.[Br-] | > 200 µg/mL | > 200 µg/mL | > 200 µg/mL | > 200 µg/mL | > 200 µg/mL | 100 µg/mL | > 200 µg/mL | > 200 µg/mL | > 200 µg/mL | > 200 µg/mL | 100 µg/mL | > 200 µg/mL | > 200 µg/mL | > 200 µg/mL | 200 µg/mL |
